An excerpt weighted towards active compounds, which were near 2.2% of everything screened.
FN deposition inh: fibronectin deposition inhibition | AH1F fibroblasts, Alexa488-fibronectin deposition fluorescence, overnight | inhibition, % at 12.6 µM | 0.086% of 350,000 active;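 active = mean inhibition across replicates of 30% or more, regardless of how many single replicates reach that level; inconclusive = mean under 30% yet at least half of replicates reach 30%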;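 also: positive control wells lacked labelled fibronectin entirely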
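Material – AH1F fibroblast monolayer, labelled fibronectin deposition · Reagent – labelled fibronectin 24 nM · Timing – 1 h adhesion, overnight exposure · Measured by – fluorescence at 485 nm excitation, 525 nm emission · Read-out – inhibition of fibronectin deposition signal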
SIRT5 block: inhibitors of human sirtuin-5 desuccinylase; inhibition, % at 15 µM; 1.1% of 330,000 active; Q9NXA8; Purified SirT5, succinyl-peptide AMC, trypsin-coupled fluorescence; in the data active = inhibition above about 15%; inconclusive = no clear call, values can overlap the other calls
ERAP1 HTS inh: inhibitors of human ERAP1 aminopeptidase. Q9NZ08. recombinant ERAP1, Leu-AMC fluorescence, 60 min. inhibition, % at 10.7 µM. 0.15% of 340,000 active. AID 652197;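 active = mean replicate inhibition of at least 30%, or all replicates individually reaching that 30% level; inactive = mean below 30% and not every replicate reaching it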;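 also: 0% = neutral control wells and 100% = L-leucinethiol positive control wells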
FGF22 binding: FGF22 (human) thermal shift binding | Q9HCT0 | 1.5% of 340,000 active | recombinant FGF22 thermal shift, SYPRO orange fluorescence; percent of sucrose octasulfate shift, DMSO zero | activity (Tm shift, normalised), % at 9.99 µM | AID 651658;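 active = mean Tm shift, scaled 0 neutral to 100 positive control, at about 1.3% or above, every replicate too, limit read from the data; inconclusive = no clear call, values can overlap the other calls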
PGC1a acetyl inh: PGC1a acetylation modulation, inhibitor mode | AID 651687 | U2OS PGC1a acetylation, AlphaScreen anti-acetyl-lysine; with virally co-expressed GCN5 acetyltransferase | 0.17% of 350,000 active | inhibition, % at 15.6 µM;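 active = every replicate shows inhibition of at least 40%; inconclusive = mean inhibition at least 40% but some replicate below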;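 also: 0% = neutral control wells and 100% = positive control wells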
* hit, by the source's call; ? = inconclusive; · = no result given.

SMILES	FN deposition inh	SIRT5 block	ERAP1 HTS inh	FGF22 binding	PGC1a acetyl inh
O=C(N/C(=C/c1ccco1)C(=O)N1CCOCC1)c1ccc([N+](=O)[O-])cc1	·	1	4	0	·
C/C(=C\c1ccccc1)C(=O)N1CCC=CC1=O	·	10	-3	1	-4
O=C(Nc1ccccc1)N1CC(=O)N2[C@H](CO)[C@@H](c3ccc(C#CC4CCCCC4)cc3)[C@@H]2C1	-18	16*	1	·	-13
CN1CCN(C(=O)C2=C[C@@H](c3coc4ccccc4c3=O)C[C@@H](OCc3ccc(CO)cc3)O2)CC1	-5	0	1	0	-7
O=C(NCc1ccco1)C1CC(c2ccc(Cl)cc2)=NO1 (stereo not given)	4	-4	-1	43*	·
CC1CN(S(=O)(=O)c2cccc(C(=O)Nc3cc(Cl)ccc3N3CCOCC3)c2)CC(C)O1 (stereo not given)	2	-1	2	0	6
CCOc1nc2ccccc2cc1C=O	0	-2	-3	43*	6
O=S(=O)(NC(=S)NC1CCCCC1)c1cccs1	2	-6	-4	43*	-1
CC(C)C[C@H](NC(=O)[C@H](Cc1ccccc1)n1c(=O)[nH]c2ccccc2c1=O)C(=O)N1CCC(C(=O)O)CC1	·	1	-1	0	11
CN(C)CCNC(C(=O)Nc1cc(Cl)cc(Cl)c1)c1ccccc1 (stereo not given)	7	-2	2	43*	-17
CN(Cc1ccccc1)S(=O)(=O)c1cccc2nsnc12	0	-2	1	44*	3
C[C@H](CO)N1C[C@H](C)[C@@H](CN(C)Cc2ccc(Oc3ccccc3)cc2)Oc2ccc(NC(=O)CCCN(C)C)cc2C1=O	·	-1	1	1.2*	-2
C[C@@H]1CCCCO[C@@H](CN(C)S(=O)(=O)c2cccs2)[C@H](C)CN([C@H](C)CO)C(=O)c2cc(NC(=O)CCC(F)(F)F)ccc2O1	·	4	3	0	-6
COc1ccccc1CN(C)C[C@H]1OCc2cnnn2CCCC(=O)N([C@H](C)CO)C[C@H]1C	-5	-4	1	0	-3
CO[C@H]1CN(C)C(=O)c2cccc(C#N)c2OC[C@H]2O[C@H](CC[C@@H]2OC)CCN(C)C(=O)[C@H]1C	7	21*	-1	0	-5
C/C(=N\NC(=O)c1sccc1C)c1cccnc1	·	-3	0	0	-2
COc1cccc(=O)c2c(C)n(CC(=O)c3ccccc3)c(C)c12	1	3	-2	44*	-4
C[C@@H]1CN([C@H](C)CO)C(=O)c2cc(NC(=O)NC3CCCCC3)ccc2O[C@H]1CN(C)C	·	5	4	0	16
COC(=O)c1c(C)[nH]c(C(=O)CC#N)c1C	-1	-2	0	43*	9
C[C@@H]1CN([C@H](C)CO)C(=O)c2ccccc2-c2ccccc2CO[C@@H]1CN(C)Cc1cccc(C(F)(F)F)c1	-8	5	-4	0	-32
COc1ccc(C2NC(=S)NC3=C2CCCC3=C2SCCS2)cc1 (stereo not given)	6	-3	-2	0	45*
CC(C)NC(=O)Nc1ccc2c(c1)C(=O)N([C@H](C)CO)C[C@@H](C)[C@@H](CN(C)Cc1ccc(Oc3ccccc3)cc1)O2	13	-3	·	0	-1
O=C(Nc1ccc(F)cc1)Nc1ccc2c(c1)[C@@H]1C[C@@H](CC(=O)N3CCOCC3)O[C@@H](CO)[C@@H]1O2	3	1	0	0	0
C[C@@H]1CN([C@H](C)CO)S(=O)(=O)c2ccc(C#CC3CCCCC3)cc2O[C@@H]1CN(C)Cc1cccnc1	·	99*	2	0	-16
CC(=O)N(C)C[C@H]1Oc2ncc(-c3ccc(C(=O)N(C)C)cc3)cc2C(=O)N([C@H](C)CO)C[C@@H]1C	·	·	2	·	5
SMILES	FN deposition inh	SIRT5 block	ERAP1 HTS inh	FGF22 binding	PGC1a acetyl inh
CO[C@@H](CN(C)S(=O)(=O)c1ccc(Cl)cc1)[C@@H](C)CN([C@@H](C)CO)S(=O)(=O)c1cccc(Cl)c1	14	5	-3	0	-29
COc1ccc(S(=O)(=O)Nc2ccc3c(c2)C(=O)N([C@@H](C)CO)C[C@@H](C)[C@@H](CN(C)S(=O)(=O)c2ccc(F)cc2)OCCCC[C@@H](C)O3)cc1	·	11	0	-1	1
O=C(NCc1ccc2c(c1)OCO2)c1nc(S(=O)(=O)Cc2ccccc2)ncc1Cl	3	0	-3	0	-74
O=C(/C=C\c1ccco1)c1ccc(NC(=O)c2ccco2)cc1	11	4	1	43*	-9
Cc1noc(C)c1NC(=O)Nc1ccc2c(c1)C(=O)N([C@@H](C)CO)C[C@@H](C)[C@H](CN(C)S(=O)(=O)c1ccc(Cl)cc1)OCCCC[C@@H](C)O2	9	8	3	0	-2
COC1=C(Nc2ccccc2)C(=O)C(OC)=C(Nc2ccccc2)C1=O	1	·	5	44*	2
CN(C)CCOc1ccc2c(c1)C(=O)C(=Cc1ncc([N+](=O)[O-])n1C)C2	6	2	7	0	93*
O=C(NCCN1CCOCC1)c1ccc(CSc2nc3ccncc3n2Cc2ccc(F)cc2)cc1	-9	-1	-7	44*	·
COc1ccc(S(=O)(=O)N(C)C[C@H]2Oc3cc(C#CC4CC4)ccc3S(=O)(=O)N([C@@H](C)CO)C[C@@H]2C)cc1	16	22*	3	0	-32
COc1ccc(S(=O)(=O)N(C)C[C@@H]2OCCCC[C@H](C)Oc3ccc(NS(=O)(=O)c4cn(C)cn4)cc3C(=O)N([C@@H](C)CO)C[C@H]2C)cc1	-4	3	1	0	4
COc1ccc(S(=O)(=O)Nc2ccc3c(c2)C(=O)N([C@@H](C)CO)C[C@@H](C)[C@H](CN(C)S(=O)(=O)c2ccc(Cl)cc2)OCCCC[C@@H](C)O3)cc1	3	16*	2	0	-3
CS(=O)(=O)N(CC(=O)Nc1ccccc1C(=O)N1CCCC1)c1ccc2c(c1)OCO2	3	-2	-3	43*	-5
Cc1ccc2cc(CN(Cc3ccc(F)cc3)Cc3nnnn3C3CCCC3)c(=O)[nH]c2c1	·	29*	0	0	·
C[C@@H]1CN([C@H](C)CO)C(=O)c2cccc(NS(=O)(=O)c3ccccc3)c2O[C@@H]1CN(C)CC1CCCCC1	-3	3	1	1	·
CCOC(=O)C1=C(c2ccccc2)NC(=O)NC1c1ccc(O)c(Cl)c1 (stereo not given)	48*	1	-3	0	23
CCN(c1ccccc1)S(=O)(=O)c1ccc(OC)c(NC(=O)Cc2ccc(F)cc2)c1	0	61*	0	0	?
CC(C)NS(=O)(=O)c1ccc(OCC(=O)Nc2ccc3c(c2)OCO3)cc1	-7	-4	-4	0	-2
Cn1c(=O)c2cc(S(=O)(=O)NCCC(=O)NCc3ccccc3Cl)ccc2n(C)c1=O	3	·	·	·	47*

Screening results deposited in PubChem BioAssay by Broad Institute.
